Legend:
Format in all cases: cell-based
[1] = species: Homo sapiens; experiment: Selectivity index, ratio of Ki for displacement of [3H] Spiperone from human D2L receptor expressed in CHO cells to Ki for displacement of [3H] Spiperone from human D4.4 receptor expressed in CHO cells
In short: (§1)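 Competition binding against [3H]spiperone on membranes of CHO cells stably expressing cloned human D2L, D2S, D3 or D4.4 receptors. Ki from monophasic curve fits; mean ± SEM of three to seven experiments, each in triplicate. Selectivity calculated as Ki(D2L, D2S or D3) divided by Ki(D4.4).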

[2] = species: Homo sapiens; experiment: Selectivity index, ratio of Ki for displacement of [3H] Spiperone from human D2S receptor expressed in CHO cells to Ki for displacement of [3H] Spiperone from human D4.4 receptor expressed in CHO cells; in short: as §1
[3] = species: Homo sapiens; experiment: Selectivity index, ratio of Ki for displacement of [3H] Spiperone from human D3 receptor expressed in CHO cells to Ki for displacement of [3H] Spiperone from human D4.4 receptor expressed in CHO cells; in short: as §1
[4] = target: D(3) dopamine receptor (Homo sapiens, UniProt P35462); experiment: Displacement of [3H] Spiperone from human D3 receptor expressed in CHO cells by competitive radioligand binding assay
[5] = target: T1, D(4) dopamine receptor (Homo sapiens, UniProt P21917); experiment: Displacement of [3H] Spiperone from human D4.4 receptor expressed in CHO cells by competitive radioligand binding assay
T1 sequence (P21917 whole entry): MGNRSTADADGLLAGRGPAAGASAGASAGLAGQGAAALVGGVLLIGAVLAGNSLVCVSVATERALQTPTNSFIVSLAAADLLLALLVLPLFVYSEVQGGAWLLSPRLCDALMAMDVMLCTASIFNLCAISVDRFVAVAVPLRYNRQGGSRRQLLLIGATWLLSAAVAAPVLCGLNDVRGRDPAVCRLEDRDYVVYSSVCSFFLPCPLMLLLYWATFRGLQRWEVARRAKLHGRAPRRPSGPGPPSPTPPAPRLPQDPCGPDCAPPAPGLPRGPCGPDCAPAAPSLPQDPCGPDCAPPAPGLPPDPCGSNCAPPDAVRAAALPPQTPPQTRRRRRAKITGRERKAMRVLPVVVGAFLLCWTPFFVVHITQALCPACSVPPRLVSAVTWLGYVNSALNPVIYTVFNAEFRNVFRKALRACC

[6] = target: T2, D(2) dopamine receptor (Homo sapiens, UniProt P14416); experiment: Displacement of [3H] Spiperone from human D2L receptor expressed in CHO cells by competitive radioligand binding assay
[7] = target: T2, D(2) dopamine receptor; experiment: Displacement of [3H] Spiperone from human D2S receptor expressed in CHO cells by competitive radioligand binding assay

Chain of D(3) dopamine receptor (P35462 whole entry): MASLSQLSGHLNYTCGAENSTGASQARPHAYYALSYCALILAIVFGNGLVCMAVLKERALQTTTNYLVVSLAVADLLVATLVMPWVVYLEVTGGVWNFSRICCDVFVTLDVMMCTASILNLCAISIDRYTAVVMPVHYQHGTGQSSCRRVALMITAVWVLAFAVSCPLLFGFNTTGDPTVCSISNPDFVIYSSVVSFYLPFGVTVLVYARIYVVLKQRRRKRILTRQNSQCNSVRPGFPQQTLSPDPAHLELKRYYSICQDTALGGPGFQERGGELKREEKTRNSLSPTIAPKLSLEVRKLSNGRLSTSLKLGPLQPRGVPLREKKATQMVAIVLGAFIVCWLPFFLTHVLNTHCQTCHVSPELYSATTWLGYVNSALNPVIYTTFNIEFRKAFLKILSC
T2 sequence (P14416 whole entry): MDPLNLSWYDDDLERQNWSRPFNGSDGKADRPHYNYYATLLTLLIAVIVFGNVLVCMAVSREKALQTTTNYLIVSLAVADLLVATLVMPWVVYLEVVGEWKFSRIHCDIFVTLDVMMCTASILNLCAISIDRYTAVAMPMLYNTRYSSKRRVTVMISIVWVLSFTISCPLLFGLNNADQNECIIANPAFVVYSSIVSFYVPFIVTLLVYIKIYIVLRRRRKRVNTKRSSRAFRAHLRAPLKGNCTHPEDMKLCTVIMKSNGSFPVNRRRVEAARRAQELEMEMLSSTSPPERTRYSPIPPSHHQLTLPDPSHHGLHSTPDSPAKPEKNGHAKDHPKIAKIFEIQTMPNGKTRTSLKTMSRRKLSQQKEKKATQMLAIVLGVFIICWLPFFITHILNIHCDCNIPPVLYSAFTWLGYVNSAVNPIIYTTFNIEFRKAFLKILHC

Row | Compound | Ratio Ki [1] | Ratio Ki [2] | Ratio Ki [3] | Ki [4] [nM] | Ki [5] [nM] | Ki [6] [nM] | Ki [7] [nM]
1 | COc1ccccc1N1CCN(CCCCNC(=O)/N=N/c2ccc(F)cc2)CC1 | 0.4 | 0.36 | 0.033 | 3.1 | – | – | –
2 | COc1ccc(N(Cc2ccc(C#N)cc2)NC(=O)NCCCN2CCN(c3ccccc3OC)CC2)cc1 | 16 | 6.9 | 14 | 220 | 16 | 250 | 110
3 | C=C(C)CN(NC(=O)NCCCN1CCN(c2ccccc2OC)CC1)c1ccc(OC)cc1 | 3.3 | 4.7 | 13 | 860 | 64 | 210 | 300
4 | O=C(NCCCN1CCN(c2ncccn2)CC1)NN(Cc1ccccc1)c1ccccc1 | 32 | 24 | 110 | 2000 | 18 | 580 | 440
5 | O=C(NCCCN1CCN(c2ccc(I)cc2)CC1)NN(Cc1ccccc1)c1ccccc1 | 33 | 32 | 62 | 1300 | 21 | 690 | 670
6 | O=C(NCCCN1CCN(c2ccc(Br)cc2)CC1)NN(Cc1ccc(F)cc1)c1ccccc1 | 17 | 13 | 30 | 1400 | 46 | 790 | 620
7 | COc1ccccc1N1CCN(CCCNC(=O)NN(Cc2ccccc2)c2ccc(Cl)cc2Cl)CC1 | 2.3 | 1.6 | 4 | 61 | 15 | 35 | 24
8 | COc1cccc(CN(NC(=O)NCCCN2CCN(c3ccccc3OC)CC2)c2ccc(F)cc2)c1 | 19 | 11 | 25 | 150 | 5.9 | 110 | 62
9 | COc1ccc(N(Cc2ccccc2)NC(=O)NCCCN2CCN(c3ccccc3OC)CC2)cc1 | 26 | 11 | 71 | 120 | 1.7 | 45 | 19
10 | COc1ccc(N(Cc2cccc(OC)c2)NC(=O)NCCCN2CCN(c3ccccc3OC)CC2)cc1 | 4.5 | 3.3 | 9.7 | 320 | 33 | 150 | 110
11 | COc1ccccc1N1CCN(CCCCNC(=O)NN(Cc2ccccc2)c2ccc(F)cc2)CC1 | 36 | 21 | 17 | 76 | 4.4 | 160 | 94
12 | COc1ccccc1N1CCN(CCCNC(=O)NN(Cc2ccc(-c3ccccc3)cc2)c2ccc(F)cc2)CC1 | 24 | 7.1 | 19 | 110 | 5.9 | 140 | 42
13 | COc1ccccc1N1CCN(CCCNC(=O)NN(Cc2ccccc2)c2ccc(Cl)cc2)CC1 | 11 | 7.9 | 45 | 130 | 2.9 | 32 | 23
14 | COc1ccccc1N1CCN(CCCNC(=O)/N=N/c2ccc(F)cc2)CC1 | 5.5 | 2.6 | 7 | 140 | 20 | 110 | 51
15 | O=C(NCCCN1CCN(c2ccc(Cl)cc2)CC1)NN(Cc1ccc(F)cc1)c1ccccc1 | 29 | 22 | 50 | 850 | 17 | 500 | 380
16 | COc1ccccc1N1CCN(CCCNC(=O)NN(Cc2ccccc2F)c2ccc(F)cc2)CC1 | 26 | 13 | 44 | 160 | 3.6 | 92 | 47
17 | O=C(NCCCN1CCN(c2ncccn2)CC1)NN(Cc1ccc(F)cc1)c1ccccc1 | 23 | 16 | 100 | 1900 | 19 | 430 | 310
18 | COc1ccccc1N1CCN(CCNC(=O)NN(Cc2ccccc2)c2ccc(F)cc2)CC1 | 11 | 7.9 | 78 | 700 | 9 | 100 | 71
19 | COc1ccccc1N1CCN(CCCNC(=O)NN(Cc2ccccc2F)c2ccc(Br)cc2)CC1 | 14 | 6.7 | 28 | 92 | 3.3 | 45 | 22
20 | O=C(NCCCN1CCN(c2ccc(Br)cc2)CC1)NN(Cc1ccccc1)c1ccccc1 | – | – | – | 1500 | 14 | – | –
21 | O=C(NCCCN1CCN(c2ccc(Cl)cc2)CC1)NN(Cc1ccccc1)c1ccccc1 | 66 | 42 | 110 | 1100 | 9.7 | 640 | 410
22 | COc1ccccc1N1CCN(CCCNC(=O)NN(Cc2cccc(F)c2)c2ccc(F)cc2)CC1 | 19 | 12 | 23 | 88 | 3.8 | 73 | 46
23 | C=CCN(NC(=O)NCCCN1CCN(c2ccccc2OC)CC1)c1ccc(OC)cc1 | 3 | 5.6 | 11 | 660 | 61 | 180 | 340
24 | O=C(NCCN1CCN(c2ccc(Br)cc2)CC1)NN(Cc1ccccc1)c1ccccc1 | 14 | 15 | 64 | 1800 | 28 | 390 | 430
25 | COc1ccc(N(Cc2ccc(F)cc2)NC(=O)NCCCN2CCN(c3ccccc3OC)CC2)cc1 | 55 | 38 | 140 | 400 | 2.9 | 160 | 110
26 | Cc1cccc(C(=O)NCN2CCN(c3ccccc3C#N)CC2)c1 [PD-168,077] | – | – | – | 4700 | – | 2300 | 1100

— ChEMBL document CHEMBL4321823, “Benzyl Phenylsemicarbazides: A Chemistry-Driven Approach Leading to G Protein-Biased Dopamine D4 Receptor Agonists with High Subtype Selectivity” (J Med Chem, 2019)
